The values below come from ChEMBL document CHEMBL4477233, “Discovery of novel TAOK2 inhibitor scaffolds from high-throughput screening” (Bioorg Med Chem Lett, 2016).

SMILES strings stand for the structures. Calls of active or inactive are those of the source. No cut-off for these calls is given here. Where only a bound is given, the exact number is not on record here.

Test [1] concerns the target T1, Serine/threonine-protein kinase TAO2 (Homo sapiens) (UniProt Q9UL54).
T1 sequence (whole entry): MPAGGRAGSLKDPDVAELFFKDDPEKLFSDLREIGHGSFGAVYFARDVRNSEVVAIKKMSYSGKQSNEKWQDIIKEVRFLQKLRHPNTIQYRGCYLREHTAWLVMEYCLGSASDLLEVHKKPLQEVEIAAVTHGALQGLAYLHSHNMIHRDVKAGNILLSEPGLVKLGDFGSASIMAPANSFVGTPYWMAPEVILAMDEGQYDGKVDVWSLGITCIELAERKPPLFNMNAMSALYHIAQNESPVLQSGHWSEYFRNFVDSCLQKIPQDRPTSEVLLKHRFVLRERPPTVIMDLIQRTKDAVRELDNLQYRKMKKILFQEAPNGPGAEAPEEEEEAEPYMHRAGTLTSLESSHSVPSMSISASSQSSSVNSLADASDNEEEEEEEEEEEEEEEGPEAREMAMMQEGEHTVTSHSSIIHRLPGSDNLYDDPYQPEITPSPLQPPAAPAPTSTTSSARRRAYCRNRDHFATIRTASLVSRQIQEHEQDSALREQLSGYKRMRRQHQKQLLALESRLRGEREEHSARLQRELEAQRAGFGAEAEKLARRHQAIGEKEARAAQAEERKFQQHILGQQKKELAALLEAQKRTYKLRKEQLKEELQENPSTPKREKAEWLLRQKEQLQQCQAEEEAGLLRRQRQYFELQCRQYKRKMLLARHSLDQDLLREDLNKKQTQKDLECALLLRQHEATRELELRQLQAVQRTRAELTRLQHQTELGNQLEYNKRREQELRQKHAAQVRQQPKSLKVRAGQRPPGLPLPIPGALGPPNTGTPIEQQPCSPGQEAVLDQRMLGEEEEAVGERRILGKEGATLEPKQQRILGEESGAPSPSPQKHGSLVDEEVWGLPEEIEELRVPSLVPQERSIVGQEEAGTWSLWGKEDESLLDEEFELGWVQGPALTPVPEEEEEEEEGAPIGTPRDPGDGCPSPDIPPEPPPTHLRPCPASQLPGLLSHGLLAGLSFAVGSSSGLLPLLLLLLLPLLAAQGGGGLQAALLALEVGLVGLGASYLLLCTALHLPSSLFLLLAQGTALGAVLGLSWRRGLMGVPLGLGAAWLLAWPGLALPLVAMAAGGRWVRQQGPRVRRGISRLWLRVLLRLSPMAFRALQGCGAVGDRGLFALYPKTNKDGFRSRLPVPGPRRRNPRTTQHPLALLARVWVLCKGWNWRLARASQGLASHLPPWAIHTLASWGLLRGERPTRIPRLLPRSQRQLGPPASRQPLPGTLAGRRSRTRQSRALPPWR
The test is described as follows: Inhibition of TAOK2 in human U2OS cells assessed as inhibition of cellular autophagy measured as GFP-LC3 accumulation at 50 uM after 24 hrs by flow cytometric analysis. The format is cell-based. The method, boiled down:
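U2OS cells stably expressing GFP–LC3 were exposed to compound at 50 µM in the medium for 24 h. GFP fluorescence was read by flow cytometry. The median value from 20,000 cells per condition was normalized to DMSO vehicle within each experiment. Data are mean + SD of >2 independent experiments, compared with vehicle by unpaired t test.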

Test [2] has as its target T1, Serine/threonine-protein kinase TAO2 (Homo sapiens). The test is described as follows: Inhibition of TAOK2 in human U2OS cells assessed as inhibition of cellular autophagy measured as P62 accumulation at 50 uM after 24 hrs by western blot analysis. It is filed as cell-based. Summed up: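 GFP–LC3-expressing U2OS cells were treated for 24 h with compound at 50 µM or with DMSO alone. p62 (SQSTM1) abundance was then assessed by Western blotting as a readout of autophagic degradation.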

The target is the same in test [3]. In words: Inhibition of human TAO2. Particulars: concentration not given here.
For test [4], the target named is Cyclin-dependent kinase 1 (Homo sapiens) (UniProt P06493). In words: Inhibition of human CDK1. Particulars: concentration not given here.
For test [5], the target named is T2, Serine/threonine-protein kinase TAO2 (Rattus norvegicus, UniProt Q9JLS3).
T2 sequence (Q9JLS3 whole entry): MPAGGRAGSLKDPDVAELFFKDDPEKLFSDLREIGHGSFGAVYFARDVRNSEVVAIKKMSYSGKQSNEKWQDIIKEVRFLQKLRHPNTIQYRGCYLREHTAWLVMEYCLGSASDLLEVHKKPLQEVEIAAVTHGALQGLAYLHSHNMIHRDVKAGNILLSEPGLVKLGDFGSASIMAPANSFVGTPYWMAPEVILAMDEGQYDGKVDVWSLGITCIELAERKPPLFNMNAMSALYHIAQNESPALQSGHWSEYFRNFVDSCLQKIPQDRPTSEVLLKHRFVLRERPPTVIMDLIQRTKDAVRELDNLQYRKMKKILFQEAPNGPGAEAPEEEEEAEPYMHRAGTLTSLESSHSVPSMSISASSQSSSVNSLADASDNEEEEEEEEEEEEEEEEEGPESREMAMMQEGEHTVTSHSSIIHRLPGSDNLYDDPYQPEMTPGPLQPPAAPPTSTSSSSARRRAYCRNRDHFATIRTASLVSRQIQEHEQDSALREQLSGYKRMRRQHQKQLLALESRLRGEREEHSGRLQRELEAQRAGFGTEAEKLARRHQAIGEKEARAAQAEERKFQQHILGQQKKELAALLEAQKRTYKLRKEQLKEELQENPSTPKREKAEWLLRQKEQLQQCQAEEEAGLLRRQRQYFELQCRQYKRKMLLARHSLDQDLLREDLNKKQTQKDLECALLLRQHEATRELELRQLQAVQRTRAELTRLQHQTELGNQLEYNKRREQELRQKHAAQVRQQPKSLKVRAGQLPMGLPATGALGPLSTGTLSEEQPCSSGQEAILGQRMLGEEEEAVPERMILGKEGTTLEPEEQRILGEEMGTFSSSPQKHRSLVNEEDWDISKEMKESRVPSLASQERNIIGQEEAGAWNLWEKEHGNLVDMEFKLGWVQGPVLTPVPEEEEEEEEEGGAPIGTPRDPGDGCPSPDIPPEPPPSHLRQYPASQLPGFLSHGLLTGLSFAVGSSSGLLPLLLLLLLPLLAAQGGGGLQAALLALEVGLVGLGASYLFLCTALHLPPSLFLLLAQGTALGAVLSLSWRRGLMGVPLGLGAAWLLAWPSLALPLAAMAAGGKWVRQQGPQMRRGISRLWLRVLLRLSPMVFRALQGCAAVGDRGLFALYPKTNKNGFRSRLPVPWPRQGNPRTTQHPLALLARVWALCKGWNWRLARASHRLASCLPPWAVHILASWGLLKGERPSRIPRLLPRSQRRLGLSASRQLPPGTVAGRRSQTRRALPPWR
The test is described as follows: Inhibition of rat TAOK2 (1 to 320 residues) expressed in Baculovirus/insect cell expression system using MBP as substrate measured after 10 mins in presence of [32P]ATP by radiometric assay.

The target of test [6] is Glycogen synthase kinase-3 beta (Homo sapiens) (UniProt P49841). The test is described as follows: Inhibition of human GSK3beta. Particulars: concentration not given here.
Test [7] addresses RAF proto-oncogene serine/threonine-protein kinase (Homo sapiens) (UniProt P04049). In words: Inhibition of human RAF-1. Particulars: concentration not given here.
Test [8] deals with Mitogen-activated protein kinase kinase kinase kinase 4 (Homo sapiens) (UniProt O95819). The test is described as follows: Inhibition of human HGK. Conditions: concentration not given here.
Chain of Mitogen-activated protein kinase kinase kinase kinase 4 (Homo sapiens) (O95819 2-1239 limits assumed): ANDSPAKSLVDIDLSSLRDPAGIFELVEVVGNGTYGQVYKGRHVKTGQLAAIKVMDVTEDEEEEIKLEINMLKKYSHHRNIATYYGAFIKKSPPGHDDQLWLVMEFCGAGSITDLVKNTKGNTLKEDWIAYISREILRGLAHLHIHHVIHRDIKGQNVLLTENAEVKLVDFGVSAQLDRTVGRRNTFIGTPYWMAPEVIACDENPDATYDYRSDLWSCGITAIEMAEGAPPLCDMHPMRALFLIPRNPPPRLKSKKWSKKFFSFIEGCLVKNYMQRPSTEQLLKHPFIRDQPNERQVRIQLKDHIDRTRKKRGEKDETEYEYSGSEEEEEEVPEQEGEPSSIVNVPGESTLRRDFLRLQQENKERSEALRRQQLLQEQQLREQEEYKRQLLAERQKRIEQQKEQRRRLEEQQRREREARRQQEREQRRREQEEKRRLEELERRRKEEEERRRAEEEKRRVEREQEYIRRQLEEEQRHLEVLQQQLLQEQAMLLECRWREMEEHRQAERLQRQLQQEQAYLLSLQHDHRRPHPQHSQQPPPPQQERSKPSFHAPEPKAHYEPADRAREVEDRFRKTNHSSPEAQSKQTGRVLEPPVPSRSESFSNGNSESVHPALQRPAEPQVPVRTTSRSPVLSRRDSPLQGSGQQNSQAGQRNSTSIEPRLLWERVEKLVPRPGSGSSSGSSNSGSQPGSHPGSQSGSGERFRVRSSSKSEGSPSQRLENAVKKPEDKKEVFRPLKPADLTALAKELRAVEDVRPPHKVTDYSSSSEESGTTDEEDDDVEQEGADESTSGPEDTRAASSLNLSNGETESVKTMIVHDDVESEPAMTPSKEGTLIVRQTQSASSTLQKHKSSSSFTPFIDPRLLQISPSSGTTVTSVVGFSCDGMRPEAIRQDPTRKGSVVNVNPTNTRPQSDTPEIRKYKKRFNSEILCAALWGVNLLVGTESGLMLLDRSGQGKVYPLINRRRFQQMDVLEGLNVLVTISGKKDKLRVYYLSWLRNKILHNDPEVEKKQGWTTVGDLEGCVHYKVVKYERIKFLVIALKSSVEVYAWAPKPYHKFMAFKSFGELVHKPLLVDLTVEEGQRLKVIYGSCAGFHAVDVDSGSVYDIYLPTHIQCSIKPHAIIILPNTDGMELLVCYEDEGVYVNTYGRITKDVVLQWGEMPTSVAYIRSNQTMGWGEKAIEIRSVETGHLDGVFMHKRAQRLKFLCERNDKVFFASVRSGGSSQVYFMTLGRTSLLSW

Chain of Cyclin-dependent kinase 1 (Homo sapiens) (P06493 whole entry, looked up): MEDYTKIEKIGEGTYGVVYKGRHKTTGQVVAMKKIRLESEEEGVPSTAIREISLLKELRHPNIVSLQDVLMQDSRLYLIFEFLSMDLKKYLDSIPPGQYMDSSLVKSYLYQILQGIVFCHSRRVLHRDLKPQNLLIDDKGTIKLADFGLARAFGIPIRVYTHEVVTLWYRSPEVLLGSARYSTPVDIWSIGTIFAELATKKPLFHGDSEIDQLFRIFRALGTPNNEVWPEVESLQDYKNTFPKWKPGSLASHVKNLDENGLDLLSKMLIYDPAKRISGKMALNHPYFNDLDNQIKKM
Chain of RAF proto-oncogene serine/threonine-protein kinase (Homo sapiens) (P04049 whole entry): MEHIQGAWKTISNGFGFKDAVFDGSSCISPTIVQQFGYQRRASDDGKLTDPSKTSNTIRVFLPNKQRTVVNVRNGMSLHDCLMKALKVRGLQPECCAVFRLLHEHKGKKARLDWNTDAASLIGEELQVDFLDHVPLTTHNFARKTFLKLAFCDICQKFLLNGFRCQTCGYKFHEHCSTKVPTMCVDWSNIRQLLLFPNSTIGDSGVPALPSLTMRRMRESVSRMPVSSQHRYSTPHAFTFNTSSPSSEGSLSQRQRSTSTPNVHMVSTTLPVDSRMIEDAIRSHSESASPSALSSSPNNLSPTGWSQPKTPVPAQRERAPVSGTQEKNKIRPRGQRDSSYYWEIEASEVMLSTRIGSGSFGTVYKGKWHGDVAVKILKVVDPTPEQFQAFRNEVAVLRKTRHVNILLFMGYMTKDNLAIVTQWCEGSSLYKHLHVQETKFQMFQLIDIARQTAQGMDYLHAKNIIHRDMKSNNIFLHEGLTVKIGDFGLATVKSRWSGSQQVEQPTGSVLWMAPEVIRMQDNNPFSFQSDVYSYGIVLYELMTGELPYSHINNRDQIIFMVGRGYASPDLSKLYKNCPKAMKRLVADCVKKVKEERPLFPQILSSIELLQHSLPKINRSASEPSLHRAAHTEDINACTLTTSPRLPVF
Chain of Glycogen synthase kinase-3 beta (Homo sapiens) (P49841 whole entry, looked up): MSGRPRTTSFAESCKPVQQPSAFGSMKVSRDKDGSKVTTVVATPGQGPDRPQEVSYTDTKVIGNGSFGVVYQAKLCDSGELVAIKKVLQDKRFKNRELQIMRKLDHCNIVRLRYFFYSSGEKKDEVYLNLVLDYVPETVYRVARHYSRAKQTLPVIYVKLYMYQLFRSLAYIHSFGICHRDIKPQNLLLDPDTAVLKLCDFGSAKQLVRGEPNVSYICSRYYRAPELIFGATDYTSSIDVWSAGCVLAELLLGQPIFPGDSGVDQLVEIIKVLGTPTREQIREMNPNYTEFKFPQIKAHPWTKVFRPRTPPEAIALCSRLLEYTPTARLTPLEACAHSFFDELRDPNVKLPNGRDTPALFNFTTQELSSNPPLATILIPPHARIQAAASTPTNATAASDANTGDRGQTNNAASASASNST

Take `CCOCCCn1c(=S)[nH]c2cc(C(=O)NCC3COc4ccccc4O3)ccc2c1=O` (stereo not given): the inhibition entry in test [1] and in test [2] was “Active” in each case. Further, in test [3], the inhibition is more than 50%.
For the molecule `CS(=O)(=O)c1ccc2nc(NC(=O)CCCOc3ccc(Cl)cc3)sc2c1`, the inhibition result in test [1] and in test [2] was “Active” in each case. The molecule also displayed an inhibition in test [3] of more than 50%.
As for `c1cc2[nH]c3c(c2c2nonc12)CCCC3`, in test [1], the inhibition result is “Active”.
Regarding `CCC(=O)Nc1nc(C)c(-c2csc(Nc3cc(OC)ccc3OC)n2)s1`, the inhibition result in test [1] is “Active”. The inhibition in test [4], in test [6], in test [7], in test [3] and in test [8] was more than 50% each time. The inhibition result in test [2] is “inactive”. Further, the IC50 in test [5] worked out at 300 nM.
Regarding `O=C(NCC1COc2ccccc2O1)c1ccc(NC(=O)c2ccco2)cc1` (stereo not given), the inhibition result in test [1] and in test [2] was “Active” throughout.
As for `Cc1ccc(C(=O)CSc2nnc(-c3ccncc3)[nH]2)c(C)c1`, the inhibition entry in test [1] is “Active”.
Consider `Cc1ccc(NCCCC(=O)N/N=C/c2cc(Br)cc(Br)c2O)cc1`, for which the inhibition entry in test [1] was “Active”.
Take `O=C(O)c1cc(-c2ccc(-c3ccccc3[N+](=O)[O-])o2)nc2ccc3ccccc3c12`: the inhibition entry in test [1] was “Active”.
